Laboratory results taken from ChEMBL document CHEMBL1145031, “Rational design, synthesis, and structure-activity relationships of novel factor Xa inhibitors: (2-substituted-4-amidinophenyl)pyruvic and -propionic acids” (J Med Chem, 2003).
Blank lines part the entries; values can stand above or below the molecule they belong to.

How the values were obtained:
Prothrombin = Prothrombin (Homo sapiens, UniProt P00734); test: Inhibitory activity against thrombin
Procedure, shortened: (§1)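 Chromogenic assay at room temperature in pH 8.4 buffer (0.1 M Tris, 0.2 M NaCl, 0.1% PEG-6000, 0.02% Tween20). For fXa, 4.5 nM enzyme with 200 μM S-2222; for thrombin, 1.1 nM enzyme with 100 μM S-2238 (final). Inhibitor and enzyme preincubated 10 min, then substrate added. p-Nitroaniline release read at 405 nm for 16 min. IC50 taken from initial velocities; apparent Ki scaled from IC50 ratios against a standard inhibitor's Ki from a double reciprocal plot.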

Coagulation factor X = Coagulation factor X (Homo sapiens, UniProt P00742); test: Inhibitory activity against Coagulation factor X (fXa); procedure, shortened: as §1
[1] = target: Thrombin and coagulation factor X (Homo sapiens) (UniProt P00734+P00742); test: Selectivity for factor Xa (fXa) versus thrombin; assay type: protein assay
Monkey = test: Concentration required to double the prothrombin time (PT) in plasma of cynomolgus monkey
Homo sapiens = organism: Homo sapiens; test: Concentration required to double the prothrombin time(PT) in human plasma was determined; assay type: functional
[2] = Oral bioavailability; assay type: ADME, organism-based; conditions: eutheria, in vivo
Procedure, shortened: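 Overnight-fasted male cynomolgus monkeys received 10 mg/kg orally by gastric tube, or 0.3 or 1.0 mg/kg intravenously. Saphenous vein blood was drawn into trisodium citrate before dosing and at several times up to 24 h. Plasma drug levels were measured by HPLC.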

Sequence of Thrombin and coagulation factor X (Homo sapiens) (P00742 whole entry, looked up, other chains not shown): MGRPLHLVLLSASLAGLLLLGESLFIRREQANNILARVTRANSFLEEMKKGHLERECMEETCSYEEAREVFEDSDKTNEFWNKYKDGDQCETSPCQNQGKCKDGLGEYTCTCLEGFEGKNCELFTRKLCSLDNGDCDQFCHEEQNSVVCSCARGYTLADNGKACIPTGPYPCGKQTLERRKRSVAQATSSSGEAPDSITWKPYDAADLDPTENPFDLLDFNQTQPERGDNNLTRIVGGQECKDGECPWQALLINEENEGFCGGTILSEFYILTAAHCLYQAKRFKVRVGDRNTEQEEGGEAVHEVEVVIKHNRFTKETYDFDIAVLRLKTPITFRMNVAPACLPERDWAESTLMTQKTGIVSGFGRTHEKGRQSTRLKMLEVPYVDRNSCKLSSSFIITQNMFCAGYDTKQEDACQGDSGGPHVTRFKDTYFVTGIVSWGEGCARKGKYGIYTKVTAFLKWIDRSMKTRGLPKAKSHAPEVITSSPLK
Sequence of Coagulation factor X (P00742 41-179 limits assumed): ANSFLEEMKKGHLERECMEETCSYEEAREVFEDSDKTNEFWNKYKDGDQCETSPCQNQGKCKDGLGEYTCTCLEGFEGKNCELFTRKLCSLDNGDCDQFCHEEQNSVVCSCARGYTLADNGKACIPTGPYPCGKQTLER
Sequence of Coagulation factor X (P00742 235-488 limits assumed): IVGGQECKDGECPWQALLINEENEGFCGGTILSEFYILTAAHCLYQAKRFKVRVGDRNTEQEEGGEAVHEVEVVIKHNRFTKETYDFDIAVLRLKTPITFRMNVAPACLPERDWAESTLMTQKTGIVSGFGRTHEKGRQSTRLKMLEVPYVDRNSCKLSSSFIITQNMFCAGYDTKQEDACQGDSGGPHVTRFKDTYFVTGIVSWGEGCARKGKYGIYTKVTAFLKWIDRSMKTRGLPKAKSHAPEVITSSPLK

SMILES: N=C(N)c1ccc(CCC(=O)O)c(OCCNC(=O)C2CCN(c3ccncc3)CC2)c1
- Ki (Prothrombin): > 1500 µM
- Ki (Coagulation factor X): 0.043 µM
- PT (Monkey): 0.7 µM
- PT (Homo sapiens): 0.42 µM
- Ratio [1]: > 35000
- bioavailability [2]: 6%

SMILES: N=C(N)c1ccc(C(=O)NCCOc2cccc(C(=N)N)c2)cc1
- Ki (Prothrombin): 710 µM
- Ki (Coagulation factor X): 0.22 µM
- Ratio [1]: 3200

SMILES: N=C(N)c1ccc(C(=O)N[C@@H](COc2cccc(C(=N)N)c2)CC(=O)O)cc1
- Ki (Prothrombin): > 1500 µM
- Ki (Coagulation factor X): 0.028 µM
- Ratio [1]: > 54000

SMILES: N=C(N)c1ccc(C(=O)N[C@H](COc2cccc(C(=N)N)c2)CC(=O)O)cc1
- Ki (Prothrombin): > 1500 µM
- Ki (Coagulation factor X): 0.17 µM
- Ratio [1]: > 8800

SMILES: N=C(N)c1cccc(OCCNC(=O)c2ccccc2)c1
- Ki (Prothrombin): 800 µM
- Ki (Coagulation factor X): 2.8 µM
- Ratio [1]: 290

SMILES: CC(=N)N1CCC(Oc2ccc(C(=O)NCCOc3cc(C(=N)N)ccc3CCC(=O)O)cc2)CC1
- Ki (Prothrombin): > 1500 µM
- Ki (Coagulation factor X): 0.033 µM
- Ratio [1]: > 45000

SMILES: N=C(N)c1cccc(OCCNC(=O)C2CCN(c3ccncc3)CC2)c1
- Ki (Prothrombin): 1000 µM
- Ki (Coagulation factor X): 0.29 µM
- Ratio [1]: 3500

Stronger by Ki (Prothrombin), values ahead:

- Ki (Prothrombin): 440 µM
- Ki (Coagulation factor X): 0.17 µM
- Ratio [1]: 2600
SMILES: CC(=N)N1CCC(Oc2ccc(C(=O)NCCOc3cccc(C(=N)N)c3)cc2)CC1

- Ki (Prothrombin): 110 µM
- Ki (Coagulation factor X): 0.02 µM
- Ratio [1]: 5500
SMILES: N=C(N)c1cccc(OCCNC(=O)c2ccc(C(=O)N3CCCC3)cc2)c1

- Ki (Prothrombin): 53 µM
- Ki (Coagulation factor X): 0.02 µM
- Ratio [1]: 2700
SMILES: CC(=N)N1CCC(Oc2ccc(C(=O)NCCOc3cc(C(=N)N)ccc3CC(=O)C(=O)O)cc2)CC1
- PT (Monkey): 0.12 µM
- PT (Homo sapiens): 0.2 µM

- Ki (Prothrombin): 38 µM
- Ki (Coagulation factor X): 0.026 µM
- Ratio [1]: 1500
SMILES: N=C(N)c1ccc(C(=O)NCCOc2cc(C(=N)N)ccc2CC(=O)C(=O)O)cc1

- Ki (Prothrombin): 540 µM
- Ki (Coagulation factor X): 0.011 µM
- Ratio [1]: 49000
- bioavailability [2]: 12%
SMILES: CC(=N)N1CCC(Oc2ccc(C(=O)N[C@@H](COc3cc(C(=N)N)ccc3CC(=O)C(=O)O)CC(=O)O)cc2)CC1
- PT (Monkey): 0.38 µM
- PT (Homo sapiens): 0.38 µM

- Ki (Prothrombin): 24 µM
- Ki (Coagulation factor X): 0.003 µM
- Ratio [1]: 8000
SMILES: N=C(N)c1ccc(CC(=O)C(=O)O)c(OCCNC(=O)c2ccc(C(=O)N3CCCC3)cc2)c1

- Ki (Prothrombin): 140 µM
- Ki (Coagulation factor X): 0.021 µM
- Ratio [1]: 6700
- bioavailability [2]: 12%
SMILES: N=C(N)c1ccc(CC(=O)C(=O)O)c(OCCNC(=O)C2CCN(c3ccncc3)CC2)c1
- PT (Monkey): 0.22 µM
- PT (Homo sapiens): 0.22 µM

- Ki (Prothrombin): 680 µM
- Ki (Coagulation factor X): 0.018 µM
- Ratio [1]: 38000
SMILES: N=C(N)c1ccc(CC(=O)C(=O)O)c(OC[C@@H](CC(=O)O)NC(=O)C2CCN(c3ccncc3)CC2)c1
